# Source: ChEMBL document CHEMBL1141667, “Synthesis and antimicrobial activities of 7-O-modified genistein derivatives” (2008)
# Assays:
# Type in all cases: functional
# [1] = tested on: Bacillus subtilis; test: Antibacterial activity against Bacillus subtilis after 24 hrs by MTT assay
# Summary of the method: (§1)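 Broth microdilution MIC in MH medium. Compounds from a 50 mg/mL DMSO stock were serially diluted in medium. Inoculum was about 10⁵ cfu/mL, each concentration in triplicate, incubated at 37 °C for 24 h. MIC was read visually, then confirmed by adding PBS with 2 mg/mL MTT and incubating 4–5 h at room temperature. A compound-free medium control checked for any MTT effect on growth.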
# [2] = tested on: Staphylococcus aureus; test: Antibacterial activity against Staphylococcus aureus after 24 hrs by MTT assay; summary of the method: as §1
# [3] = tested on: Pseudomonas fluorescens; test: Antibacterial activity against Pseudomonas fluorescens after 24 hrs by MTT assay; summary of the method: as §1
# [4] = tested on: Escherichia coli; test: Antibacterial activity against Escherichia coli after 24 hrs by MTT assay; summary of the method: as §1
# [5] = tested on: Trichophyton rubrum; test: Antifungal activity against Trichophyton rubrum after 48 hrs by MTT assay
# Summary of the method: (§2)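 Antifungal MIC by microdilution in RPMI-1640 medium. Compounds came from a 50 mg/mL DMSO stock and were serially diluted. Inoculum was about 10⁵ cfu/mL, with triplicate wells per concentration, incubated at 37 °C for 48 h. MIC was judged visually, followed by PBS containing 2 mg/mL MTT for 4–5 h at room temperature for the colorimetric read. A compound-free control tested MTT interference.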
# [6] = tested on: Candida albicans; test: Antifungal activity against Candida albicans after 48 hrs by MTT assay; summary of the method: as §2
# [7] = tested on: Aspergillus niger; test: Antifungal activity against Aspergillus niger after 48 hrs by MTT assay; summary of the method: as §2
Compound,MIC [1],MIC [2],MIC [3],MIC [4],MIC [5],MIC [6],MIC [7]
O=c1c(-c2ccc(O)cc2)coc2cc(OCCCCNCc3ccco3)cc(O)c12,> 50 µg/mL,35.3 µg/mL,12 µg/mL,> 50 µg/mL,> 50 µg/mL,> 50 µg/mL,> 50 µg/mL
NC[C@H]1O[C@H](O[C@H]2[C@H](O)[C@@H](O[C@H]3O[C@H](CO)[C@@H](O)[C@H](N)[C@H]3O)[C@H](N)C[C@@H]2N)[C@H](O)[C@@H](O)[C@@H]1O [KANAMYCIN],1 µg/mL,1 µg/mL,3.9 µg/mL,3.9 µg/mL,–,–,–
O=c1c(-c2ccc(O)cc2)coc2cc(OCCCn3cnc4ccccc43)cc(O)c12,> 50 µg/mL,> 50 µg/mL,> 50 µg/mL,> 50 µg/mL,> 50 µg/mL,> 50 µg/mL,> 50 µg/mL
O=c1c(-c2ccc(O)cc2)coc2cc(OCCCN3CCCC3)cc(O)c12,48.5 µg/mL,18.5 µg/mL,20.5 µg/mL,> 50 µg/mL,21.5 µg/mL,20.5 µg/mL,23.5 µg/mL
O=c1c(-c2ccc(O)cc2)coc2cc(OCCCCN3CCCCC3)cc(O)c12,> 50 µg/mL,> 50 µg/mL,> 50 µg/mL,> 50 µg/mL,> 50 µg/mL,> 50 µg/mL,> 50 µg/mL
O=c1c(-c2ccc(O)cc2)coc2cc(OCCn3cnc4ccccc43)cc(O)c12,> 50 µg/mL,> 50 µg/mL,> 50 µg/mL,> 50 µg/mL,> 50 µg/mL,> 50 µg/mL,> 50 µg/mL
CCCCN(CCCC)CCCCOc1cc(O)c2c(=O)c(-c3ccc(O)cc3)coc2c1,3.7 µg/mL,1.7 µg/mL,13.2 µg/mL,> 50 µg/mL,> 50 µg/mL,> 50 µg/mL,> 50 µg/mL
CCCCN(CCCC)CCCOc1cc(O)c2c(=O)c(-c3ccc(O)cc3)coc2c1,> 50 µg/mL,17.1 µg/mL,18.5 µg/mL,> 50 µg/mL,> 50 µg/mL,> 50 µg/mL,> 50 µg/mL
O=c1c(-c2ccc(O)cc2)coc2cc(OCCCCBr)cc(O)c12,> 50 µg/mL,> 50 µg/mL,> 50 µg/mL,> 50 µg/mL,> 50 µg/mL,> 50 µg/mL,> 50 µg/mL
CN1CCN(CCCOc2cc(O)c3c(=O)c(-c4ccc(O)cc4)coc3c2)CC1,43 µg/mL,> 50 µg/mL,> 50 µg/mL,> 50 µg/mL,> 50 µg/mL,> 50 µg/mL,> 50 µg/mL
O=c1c(-c2ccc(O)cc2)coc2cc(OCCN3CCOCC3)cc(O)c12,> 50 µg/mL,> 50 µg/mL,> 50 µg/mL,> 50 µg/mL,> 50 µg/mL,> 50 µg/mL,> 50 µg/mL
CCCN(CCC)CCCOc1cc(O)c2c(=O)c(-c3ccc(O)cc3)coc2c1,32 µg/mL,15.3 µg/mL,45 µg/mL,> 50 µg/mL,> 50 µg/mL,> 50 µg/mL,> 50 µg/mL
CC(=O)N1CCN(c2ccc(OCC3COC(Cn4ccnc4)(c4ccc(Cl)cc4Cl)O3)cc2)CC1 (stereo not given) [KETOCONAZOLE],–,–,–,–,3.9 µg/mL,3.9 µg/mL,7.8 µg/mL
O=c1c(-c2ccc(O)cc2)coc2cc(OCCCCN3CCNCC3)cc(O)c12,15.5 µg/mL,20.1 µg/mL,37.5 µg/mL,> 50 µg/mL,> 50 µg/mL,> 50 µg/mL,> 50 µg/mL
CCCN(CCC)CCOc1cc(O)c2c(=O)c(-c3ccc(O)cc3)coc2c1,> 50 µg/mL,41.2 µg/mL,47.5 µg/mL,> 50 µg/mL,> 50 µg/mL,> 50 µg/mL,> 50 µg/mL
O=c1c(-c2ccc(O)cc2)coc2cc(OCCCBr)cc(O)c12,> 50 µg/mL,> 50 µg/mL,> 50 µg/mL,> 50 µg/mL,> 50 µg/mL,> 50 µg/mL,> 50 µg/mL
O=c1c(-c2ccc(O)cc2)coc2cc(OCCN3CCCCC3)cc(O)c12,> 50 µg/mL,> 50 µg/mL,> 50 µg/mL,> 50 µg/mL,> 50 µg/mL,> 50 µg/mL,> 50 µg/mL
O=c1c(-c2ccc(O)cc2)coc2cc(OCCCNCc3ccco3)cc(O)c12,12.5 µg/mL,3.4 µg/mL,10.5 µg/mL,> 50 µg/mL,> 50 µg/mL,> 50 µg/mL,45.5 µg/mL

Compound,MIC [1],MIC [2],MIC [3],MIC [4],MIC [5],MIC [6],MIC [7]
O=c1c(-c2ccc(O)cc2)coc2cc(OCCCCn3ccnc3)cc(O)c12,> 50 µg/mL,> 50 µg/mL,> 50 µg/mL,> 50 µg/mL,> 50 µg/mL,> 50 µg/mL,> 50 µg/mL
CCCCN(CCCC)CCOc1cc(O)c2c(=O)c(-c3ccc(O)cc3)coc2c1,30 µg/mL,32.8 µg/mL,37 µg/mL,> 50 µg/mL,> 50 µg/mL,> 50 µg/mL,41.6 µg/mL
O=c1c(-c2ccc(O)cc2)coc2cc(OCCCN3CCOCC3)cc(O)c12,> 50 µg/mL,> 50 µg/mL,> 50 µg/mL,> 50 µg/mL,> 50 µg/mL,> 50 µg/mL,> 50 µg/mL
O=c1c(-c2ccc(O)cc2)coc2cc(OCCCCN3CCCC3)cc(O)c12,38.5 µg/mL,23.7 µg/mL,23.1 µg/mL,> 50 µg/mL,48.5 µg/mL,> 50 µg/mL,> 50 µg/mL
O=c1c(-c2ccc(O)cc2)coc2cc(OCCBr)cc(O)c12,> 50 µg/mL,> 50 µg/mL,> 50 µg/mL,> 50 µg/mL,> 50 µg/mL,> 50 µg/mL,> 50 µg/mL
O=c1c(-c2ccc(O)cc2)coc2cc(OCCCn3ccnc3)cc(O)c12,> 50 µg/mL,> 50 µg/mL,> 50 µg/mL,> 50 µg/mL,> 50 µg/mL,> 50 µg/mL,> 50 µg/mL
O=c1c(-c2ccc(O)cc2)coc2cc(OCCN3CCCC3)cc(O)c12,> 50 µg/mL,49.6 µg/mL,28.5 µg/mL,> 50 µg/mL,> 50 µg/mL,> 50 µg/mL,39.8 µg/mL
O=c1c(-c2ccc(O)cc2)coc2cc(O)cc(O)c12 [GENISTEIN],> 50 µg/mL,> 50 µg/mL,> 50 µg/mL,> 50 µg/mL,> 50 µg/mL,> 50 µg/mL,> 50 µg/mL
O=c1c(-c2ccc(O)cc2)coc2cc(OCCCN3CCNCC3)cc(O)c12,> 50 µg/mL,40 µg/mL,> 50 µg/mL,> 50 µg/mL,> 50 µg/mL,> 50 µg/mL,> 50 µg/mL
CN1CCN(CCCCOc2cc(O)c3c(=O)c(-c4ccc(O)cc4)coc3c2)CC1,30.3 µg/mL,27.2 µg/mL,37.4 µg/mL,> 50 µg/mL,> 50 µg/mL,> 50 µg/mL,> 50 µg/mL
CN1CCN(CCOc2cc(O)c3c(=O)c(-c4ccc(O)cc4)coc3c2)CC1,> 50 µg/mL,35.5 µg/mL,> 50 µg/mL,> 50 µg/mL,> 50 µg/mL,> 50 µg/mL,> 50 µg/mL
O=c1c(-c2ccc(O)cc2)coc2cc(OCCn3ccnc3)cc(O)c12,> 50 µg/mL,> 50 µg/mL,> 50 µg/mL,> 50 µg/mL,> 50 µg/mL,> 50 µg/mL,> 50 µg/mL
O=c1c(-c2ccc(O)cc2)coc2cc(OCCNCc3ccco3)cc(O)c12,> 50 µg/mL,> 50 µg/mL,> 50 µg/mL,> 50 µg/mL,> 50 µg/mL,> 50 µg/mL,> 50 µg/mL
O=c1c(-c2ccc(O)cc2)coc2cc(OCCN3CCNCC3)cc(O)c12,47.5 µg/mL,17.5 µg/mL,23.5 µg/mL,> 50 µg/mL,> 50 µg/mL,> 50 µg/mL,> 50 µg/mL
O=c1c(-c2ccc(O)cc2)coc2cc(OCCCCn3cnc4ccccc43)cc(O)c12,> 50 µg/mL,21.3 µg/mL,> 50 µg/mL,> 50 µg/mL,> 50 µg/mL,> 50 µg/mL,> 50 µg/mL
O=c1c(-c2ccc(O)cc2)coc2cc(OCCCCN3CCOCC3)cc(O)c12,35.5 µg/mL,37.5 µg/mL,> 50 µg/mL,> 50 µg/mL,> 50 µg/mL,> 50 µg/mL,> 50 µg/mL
O=c1c(-c2ccc(O)cc2)coc2cc(OCCCN3CCCCC3)cc(O)c12,> 50 µg/mL,> 50 µg/mL,> 50 µg/mL,> 50 µg/mL,> 50 µg/mL,> 50 µg/mL,> 50 µg/mL
CCCN(CCC)CCCCOc1cc(O)c2c(=O)c(-c3ccc(O)cc3)coc2c1,19.5 µg/mL,10.5 µg/mL,19.5 µg/mL,> 50 µg/mL,> 50 µg/mL,> 50 µg/mL,> 50 µg/mL
